Laboratory results published in ChEMBL document CHEMBL4049419, “Structure-Based Discovery of New Antagonist and Biased Agonist Chemotypes for the Kappa Opioid Receptor” (J Med Chem, 2017).
Calls of active or inactive are those of the source. No cut-off for these calls is given here.

Tests used:
[1] = target: T1, Kappa-type opioid receptor (Homo sapiens, UniProt P41145); assay: Displacement of 3H-U69593 from human KOR expressed in HEK293 cells at 50 uM after 90 mins by micro beta scintillation counting analysis; type: cell-based
How it was run: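 Primary screen of 3H-U69593 binding at cloned human KOR in HEK293 cells, using a single compound concentration of 50 µM tested in quadruplicate. Percent inhibition of radioligand binding is reported.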

[2] = target: T1, Kappa-type opioid receptor; assay: Displacement of 3H-U69593 from human KOR expressed in HEK293 cells after 90 mins by micro beta scintillation counting analysis; type: cell-based
How it was run: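 Competition binding with 3H-U69593 at cloned human KOR expressed in HEK293 cells. Ki was derived from the curves; normalized data from three independent assays were pooled, mean ± SEM.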

Homo sapiens [3] = organism: Homo sapiens; assay: Ratio of Ki for KOR M142A mutant (unknown origin) to Ki for human KOR expressed in HEK293 cells; type: cell-based
Homo sapiens [4] = organism: Homo sapiens; assay: Ratio of Ki for KOR H291A mutant (unknown origin) to Ki for human KOR expressed in HEK293 cells; type: cell-based
Homo sapiens [5] = organism: Homo sapiens; assay: Ratio of Ki for KOR I294A mutant (unknown origin) to Ki for human KOR expressed in HEK293 cells; type: cell-based
[6] = target: T1, Kappa-type opioid receptor; assay: Antagonist activity at KOR (unknown origin) expressed in HTLA cells assessed as inhibition of Sal A-induced beta-arrestin recruitment preincubated for overnight followed by Sal-A addition at 30 mins post compound treatment measured after 20 mins by Bright-Glo luminescence assay; type: cell-based
How it was run: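 HTLA cells transfected overnight, plated at 15,000 cells/well in DMEM with 1% dialyzed FBS on poly-L-Lys, rested ≥6 h. Test compounds added, then Sal A 30 nM 30 min later; overnight incubation. BrightGlo reagent 20 min at room temperature in the dark; luminescence read. Normalized data, mean ± SEM from at least 4 measurements.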

[7] = target: T1, Kappa-type opioid receptor; assay: Antagonist activity at human KOR expressed in HEK293T cells coexpressing Gi assessed as Gi-mediated inhibition of cAMP production incubated for 15 mins followed by Gs activator isoproterenol addition measured after 15 mins by luciferase reporter gene assay; type: functional, cell-based; settings: HEK-293T
How it was run: (§1)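 HEK293T cells co-transfected with human KOR and GloSensor split-luciferase cAMP biosensor, plated 15,000 cells/well overnight. Loaded 1 h with 4 mM luciferin in 20 mM HEPES/HBSS pH 7.4. Compounds preincubated 15 min, Sal A 20 nM added for 15 min, then isoproterenol (200 nM final) to drive Gs; luminescence read 15 min later. Sal A shifts analysed by Schild analysis to give KB.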

[8] = target: T1, Kappa-type opioid receptor; assay: Antagonist activity at human KOR expressed in HEK293T cells coexpressing Gi assessed as inhibition of Sal A-induced Gi-mediated reduction of cAMP production incubated for 15 mins followed by Sal A addition for 15 mins and susequent addition of Gs activator isoproterenol measured after 15 mins by luciferase reporter gene assay; type: functional, cell-based; how it was run: as §1
[9] = tested on: Kappa-type opioid receptor (Homo sapiens), P41145 [M142A]; assay: Displacement of 3H-U69593 from KOR M142A mutant (unknown origin)
How it was run: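 Single-point KOR mutants were retested alongside wild-type receptor in ³H-U69593 competition binding. 12-point concentration-response from 100 µM to 10 nM, run in triplicate; Ki derived.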

[10] = target: T1, Kappa-type opioid receptor; assay: Agonist activity at human KOR expressed in HEK293T cells coexpressing Gi assessed as Gi-mediated inhibition of cAMP production at 10 uM incubated for 15 mins followed by Gs activator isoproterenol addition measured after 15 mins by luciferase reporter gene assay relative to Sal-A; type: functional, cell-based; settings: HEK-293T
How it was run: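 HEK293T cells co-transfected with human KOR and a split-luciferase GloSensor cAMP biosensor, plated overnight at 15,000 cells/well in DMEM + 1% dialyzed FBS. Loaded 1 h with 20 mM HEPES/1× HBSS pH 7.4 containing 4 mM luciferin. Drug added for 15 min, then isoproterenol (200 nM final, Gs activation via endogenous β2 receptors); luminescence read 15 min later.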

T1 sequence (P41145 whole entry): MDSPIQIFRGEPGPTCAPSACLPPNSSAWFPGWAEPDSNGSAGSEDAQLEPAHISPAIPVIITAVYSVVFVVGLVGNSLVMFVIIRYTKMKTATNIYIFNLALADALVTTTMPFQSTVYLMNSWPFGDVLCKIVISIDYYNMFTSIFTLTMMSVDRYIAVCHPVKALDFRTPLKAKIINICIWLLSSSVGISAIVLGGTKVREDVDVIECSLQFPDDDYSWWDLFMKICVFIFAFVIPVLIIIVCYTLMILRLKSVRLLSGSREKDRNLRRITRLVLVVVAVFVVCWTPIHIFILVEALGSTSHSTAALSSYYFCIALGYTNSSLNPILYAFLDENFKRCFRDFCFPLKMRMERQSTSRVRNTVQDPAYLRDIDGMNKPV
Kappa-type opioid receptor (Homo sapiens), P41145 [M142A], sequence (P41145 whole entry M142A): as the sequence (P41145 whole entry) above, with M142A counted along it

Row | SMILES | inhibition [1] [%] | Ki ([2]; read-out: Ki) [nM] | also measured
1 | CC(CCc1ccc(O)cc1)NCCc1ccccc1 (centres undefined) | 70.2 | 6600 | 
2 | Cc1nc(O)cc(C2CCN(Cc3ccc(C4CCCC4)s3)CC2)n1 | 73.7 | 8100 | 
3 | Cc1ccc(-c2ccccc2CN2CC3CNCC3C2)o1 (centres undefined) | 60.7 | 3000 | 
4 | Oc1cccc(C(O)CNCc2ccc(Cl)cc2Cl)c1 (centres undefined) | 97.9 | 90 | Ratio Ki (Homo sapiens [3]): 10; Ki ([2]; read-out: pKi (converted)): 83.2 nM; Ratio Ki (Homo sapiens [4]): > 10; Ratio Ki (Homo sapiens [5]): > 10; IC50 [6]: 1100 nM; Ki [6]: 230 nM; inhibition [6]: Dose-dependent effect; Kb [7]: 170 nM; inhibition ([8]; HEK-293T): Dose-dependent effect; Kb ([8]; read-out: pA2 (converted)): 166 nM
5 | Cc1ccc(C(CNC(=O)c2oc3ccccc3c2C)N2CCCC2)o1 (centres undefined) | 69.1 | 380 | inhibition [9]: Active; Ki ([2]; read-out: pKi (converted)): 363 nM; inhibition [10]: 40 to 60%
6 | Cc1ccc(C(CNC(=O)c2oc3ccc(F)cc3c2C)N2CCCC2)o1 (centres undefined) | 75.8 | 660 | inhibition [9]: Active; Ki ([2]; read-out: pKi (converted)): 646 nM; inhibition [10]: 40 to 60%
7 | Oc1cccc(CNCc2cc3ccccc3[nH]2)c1 | 82.4 | 710 | Ki ([2]; read-out: pKi (converted)): 676 nM
8 | Oc1cccc(C(O)CNCc2c(Cl)cccc2Cl)c1 (centres undefined) | 80.1 | 2600 | 
9 | COc1ccc(CNCC(O)c2cccc(O)c2)cc1Br (centres undefined) | 98.2 | 230 | Ratio Ki (Homo sapiens [3]): 10; Ratio Ki (Homo sapiens [4]): > 10; Ratio Ki (Homo sapiens [5]): > 10
10 | Cc1c(C(=O)NCC(c2ccco2)N2CCCC2)oc2ccc(Cl)cc12 (centres undefined) | 86.5 | 520 | inhibition [9]: Active; inhibition [10]: 40 to 60%
11 | CSc1ccc(CN(CCO)Cc2ccc(-c3ccn[nH]3)s2)cc1 | 53 | 3000 | 
12 | c1ccc(CN2CCC(Nc3nc4ccccc4o3)C2)cc1 (centres undefined) | 77.5 | 2600 | inhibition [10]: 40 to 60%
13 | COC(=O)[C@@H]1C[C@H](OC(C)=O)C(=O)[C@H]2[C@@]1(C)CC[C@H]1C(=O)O[C@H](c3ccoc3)C[C@]21C |  |  | Ratio Ki (Homo sapiens [3]): 10
14 | CN(Cc1ccccc1NC(=O)NCc1ccoc1)C1CCCCC1 | 76.5 | 2300 | 
15 | Cc1cccc(C(O)CNC(C)Cn2cc(Br)cn2)c1 (centres undefined) | 49.8 | 6400 | 
16 | Oc1ccc(CCC2CCCCN2Cc2ccc(Cl)o2)cc1 (centres undefined) | 95.3 | 500 | 
17 | Cc1cc2oc(C(=O)NCC(c3ccco3)N3CCCC3)c(C)c2cc1C (centres undefined) | 77.5 | 1100 | 
18 | CCN(Cc1csc(C)n1)C(C)c1cccc(O)c1 (centres undefined) | 74 | 630 | Ki ([2]; read-out: pKi (converted)): 562 nM; Ratio Ki (Homo sapiens [4]): > 10; Ratio Ki (Homo sapiens [5]): > 10
19 | NC(=O)c1cc(S(=O)(=O)NC2CCN(Cc3ccccc3)CC2)cs1 | 47.3 | 9800 | 
20 | Cc1ncsc1CN1CCCCC1CCc1cccc(O)c1 (centres undefined) | 96.9 | 350 | 
21 | NC1CCc2cc(O)ccc2C1 (centres undefined) | 48.6 | 8300 | 
22 | O=C(NC[C@@H](c1ccco1)N1CCCC1)c1cc2ccccc2o1 | 64 | 950 | Ki ([2]; read-out: pKi (converted)): 912 nM
23 | COc1ccc2oc(C(=O)NCC(c3ccco3)N3CCCC3)c(C)c2c1 (centres undefined) | 74 | 720 | 
24 | Cc1cc(S(=O)(=O)NCC(=O)NC2CCC2NC(C)C)ccc1F (centres undefined) | 49.1 | 6200 | 
